The text below walks through data of ChEMBL document CHEMBL2150931, “Design, synthesis, and biological activity of a novel series of human sirtuin-2-selective inhibitors” (J Med Chem, 2012).

Assay [1] deals with T1, NAD-dependent protein deacetylase sirtuin-1 (Homo sapiens, UniProt Q96EB6).
T1 sequence (Q96EB6 whole entry): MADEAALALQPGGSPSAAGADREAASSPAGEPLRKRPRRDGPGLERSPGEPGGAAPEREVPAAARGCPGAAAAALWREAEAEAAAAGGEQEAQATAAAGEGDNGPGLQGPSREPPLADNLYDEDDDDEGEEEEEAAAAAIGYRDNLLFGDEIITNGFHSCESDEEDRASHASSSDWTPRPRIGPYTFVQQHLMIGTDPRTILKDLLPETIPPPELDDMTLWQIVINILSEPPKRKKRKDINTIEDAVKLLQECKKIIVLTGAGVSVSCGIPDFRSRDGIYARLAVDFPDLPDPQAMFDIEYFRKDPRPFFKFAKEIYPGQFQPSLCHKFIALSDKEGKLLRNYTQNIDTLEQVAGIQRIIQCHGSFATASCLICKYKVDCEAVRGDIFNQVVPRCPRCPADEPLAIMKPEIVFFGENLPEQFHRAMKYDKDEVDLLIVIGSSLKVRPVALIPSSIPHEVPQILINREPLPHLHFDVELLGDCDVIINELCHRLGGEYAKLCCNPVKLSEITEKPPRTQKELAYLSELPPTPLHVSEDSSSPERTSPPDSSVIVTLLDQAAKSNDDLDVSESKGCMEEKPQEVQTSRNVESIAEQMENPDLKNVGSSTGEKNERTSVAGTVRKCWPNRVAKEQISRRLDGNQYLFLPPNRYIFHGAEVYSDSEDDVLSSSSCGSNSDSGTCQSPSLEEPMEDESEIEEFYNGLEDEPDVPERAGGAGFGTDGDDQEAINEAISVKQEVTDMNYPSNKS
As to the kind of experiment: Inhibition of human recombinant SIRT1 using Fluor de Lys-SIRT as substrate incubated for 60 mins prior to substrate addition measured after 60 mins by fluorimetric analysis. An outline of the steps: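 Human recombinant SIRT1 run the same way: 60 min at 37 °C with 1 mM NAD⁺ and serial compound dilutions, then 25 μM Fluor de Lys-SIRT substrate for 60 min. Stopped with nicotinamide-containing Developer II and read 45 min later at ex 360/em 460 nm. IC₅₀ from logit regression of % inhibition vs control; means of ≥3 experiments.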

Assay [2] addresses T2, Polyamine deacetylase HDAC10 (Homo sapiens, UniProt Q969S8).
T2 sequence (Q969S8 whole entry): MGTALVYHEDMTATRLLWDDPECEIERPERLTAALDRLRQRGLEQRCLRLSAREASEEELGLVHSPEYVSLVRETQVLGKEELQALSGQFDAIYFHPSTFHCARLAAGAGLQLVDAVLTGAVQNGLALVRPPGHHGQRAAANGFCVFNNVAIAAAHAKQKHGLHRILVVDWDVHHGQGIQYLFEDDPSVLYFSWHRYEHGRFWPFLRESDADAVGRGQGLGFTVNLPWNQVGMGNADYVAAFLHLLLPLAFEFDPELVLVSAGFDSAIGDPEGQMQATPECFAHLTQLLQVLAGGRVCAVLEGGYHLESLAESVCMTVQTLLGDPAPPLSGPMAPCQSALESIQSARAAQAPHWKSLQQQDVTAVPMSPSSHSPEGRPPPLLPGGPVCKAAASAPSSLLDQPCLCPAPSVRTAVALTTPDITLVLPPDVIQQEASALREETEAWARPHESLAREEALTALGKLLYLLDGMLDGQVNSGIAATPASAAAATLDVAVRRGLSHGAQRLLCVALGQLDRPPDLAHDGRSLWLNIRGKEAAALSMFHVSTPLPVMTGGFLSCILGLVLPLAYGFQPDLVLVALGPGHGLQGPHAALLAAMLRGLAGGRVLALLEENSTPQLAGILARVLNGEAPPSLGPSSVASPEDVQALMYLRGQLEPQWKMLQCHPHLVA
The assay can be described thus: Inhibition of HDAC10.

The next assay concerns the target Histone deacetylase 4 (Homo sapiens, UniProt P56524). As to the kind of experiment: Inhibition of HDAC4.
Another assay addresses Cytochrome P450 2D6 (Homo sapiens, UniProt P10635). The assay can be described thus: Inhibition of CYP2D6. It counts as ADME.
In a further assay the target is T3, Histone deacetylase 11 (Homo sapiens, UniProt Q96DB2).
T3 sequence (Q96DB2 whole entry): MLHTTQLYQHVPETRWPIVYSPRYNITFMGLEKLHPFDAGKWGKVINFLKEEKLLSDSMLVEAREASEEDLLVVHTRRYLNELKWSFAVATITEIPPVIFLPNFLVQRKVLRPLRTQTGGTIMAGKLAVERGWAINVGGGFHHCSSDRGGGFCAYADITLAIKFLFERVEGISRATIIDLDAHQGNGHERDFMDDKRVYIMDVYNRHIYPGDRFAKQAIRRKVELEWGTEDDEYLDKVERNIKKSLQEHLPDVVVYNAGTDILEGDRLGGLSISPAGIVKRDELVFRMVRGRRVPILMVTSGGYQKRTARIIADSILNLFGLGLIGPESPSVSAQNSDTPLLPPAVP
The assay can be described thus: Inhibition of HDAC11.

The next assay deals with Cytochrome P450 3A4 (Homo sapiens, UniProt P08684). The assay can be described thus: Inhibition of CYP3A4. It counts as ADME.
Chain of Cytochrome P450 3A4 (P08684 whole entry): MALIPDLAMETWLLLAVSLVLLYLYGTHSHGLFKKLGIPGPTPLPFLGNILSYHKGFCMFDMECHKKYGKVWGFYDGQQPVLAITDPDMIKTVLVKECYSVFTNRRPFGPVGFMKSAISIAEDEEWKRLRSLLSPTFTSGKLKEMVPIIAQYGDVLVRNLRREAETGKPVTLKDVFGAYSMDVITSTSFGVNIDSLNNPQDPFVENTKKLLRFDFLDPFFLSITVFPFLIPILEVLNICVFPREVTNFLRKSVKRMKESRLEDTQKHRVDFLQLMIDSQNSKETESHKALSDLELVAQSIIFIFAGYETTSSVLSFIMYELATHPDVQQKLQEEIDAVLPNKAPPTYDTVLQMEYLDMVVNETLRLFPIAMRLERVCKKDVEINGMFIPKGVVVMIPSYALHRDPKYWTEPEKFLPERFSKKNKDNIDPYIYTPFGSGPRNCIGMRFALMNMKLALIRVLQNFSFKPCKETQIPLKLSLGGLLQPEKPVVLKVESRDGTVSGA
The target in assay [3] is T4, NAD-dependent protein deacetylase sirtuin-2 (Homo sapiens, UniProt Q8IXJ6).
T4 sequence (Q8IXJ6 whole entry): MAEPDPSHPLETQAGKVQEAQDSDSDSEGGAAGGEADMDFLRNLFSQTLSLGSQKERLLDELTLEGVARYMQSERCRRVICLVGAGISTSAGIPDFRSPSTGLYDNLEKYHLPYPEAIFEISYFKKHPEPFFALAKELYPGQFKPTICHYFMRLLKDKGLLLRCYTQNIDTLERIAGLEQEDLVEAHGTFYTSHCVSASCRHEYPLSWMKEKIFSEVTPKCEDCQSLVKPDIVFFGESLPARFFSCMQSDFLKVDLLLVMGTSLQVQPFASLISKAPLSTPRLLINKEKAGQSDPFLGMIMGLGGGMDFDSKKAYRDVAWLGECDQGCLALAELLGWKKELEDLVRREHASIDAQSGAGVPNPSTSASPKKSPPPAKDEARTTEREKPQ
The assay can be described thus: Inhibition of human recombinant SIRT2 using Fluor de Lys-SIRT as substrate incubated for 60 mins prior to substrate addition measured after 60 mins by fluorimetric analysis. The gist of the method:
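Human recombinant SIRT2 preincubated with 1 mM NAD⁺ and serial compound dilutions for 60 min at 37 °C, then 25 μM Fluor de Lys-SIRT substrate added. Reaction stopped at 60 min with Developer II containing nicotinamide. Fluorescence read 45 min later at ex 360/em 460 nm. % inhibition taken against control wells. IC₅₀ obtained by regression of log[Inh] vs logit % inhibition; means of ≥3 experiments.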

Broadly, the IC50 is the concentration needed to halve the response being measured.

Chain of Histone deacetylase 4 (P56524 whole entry): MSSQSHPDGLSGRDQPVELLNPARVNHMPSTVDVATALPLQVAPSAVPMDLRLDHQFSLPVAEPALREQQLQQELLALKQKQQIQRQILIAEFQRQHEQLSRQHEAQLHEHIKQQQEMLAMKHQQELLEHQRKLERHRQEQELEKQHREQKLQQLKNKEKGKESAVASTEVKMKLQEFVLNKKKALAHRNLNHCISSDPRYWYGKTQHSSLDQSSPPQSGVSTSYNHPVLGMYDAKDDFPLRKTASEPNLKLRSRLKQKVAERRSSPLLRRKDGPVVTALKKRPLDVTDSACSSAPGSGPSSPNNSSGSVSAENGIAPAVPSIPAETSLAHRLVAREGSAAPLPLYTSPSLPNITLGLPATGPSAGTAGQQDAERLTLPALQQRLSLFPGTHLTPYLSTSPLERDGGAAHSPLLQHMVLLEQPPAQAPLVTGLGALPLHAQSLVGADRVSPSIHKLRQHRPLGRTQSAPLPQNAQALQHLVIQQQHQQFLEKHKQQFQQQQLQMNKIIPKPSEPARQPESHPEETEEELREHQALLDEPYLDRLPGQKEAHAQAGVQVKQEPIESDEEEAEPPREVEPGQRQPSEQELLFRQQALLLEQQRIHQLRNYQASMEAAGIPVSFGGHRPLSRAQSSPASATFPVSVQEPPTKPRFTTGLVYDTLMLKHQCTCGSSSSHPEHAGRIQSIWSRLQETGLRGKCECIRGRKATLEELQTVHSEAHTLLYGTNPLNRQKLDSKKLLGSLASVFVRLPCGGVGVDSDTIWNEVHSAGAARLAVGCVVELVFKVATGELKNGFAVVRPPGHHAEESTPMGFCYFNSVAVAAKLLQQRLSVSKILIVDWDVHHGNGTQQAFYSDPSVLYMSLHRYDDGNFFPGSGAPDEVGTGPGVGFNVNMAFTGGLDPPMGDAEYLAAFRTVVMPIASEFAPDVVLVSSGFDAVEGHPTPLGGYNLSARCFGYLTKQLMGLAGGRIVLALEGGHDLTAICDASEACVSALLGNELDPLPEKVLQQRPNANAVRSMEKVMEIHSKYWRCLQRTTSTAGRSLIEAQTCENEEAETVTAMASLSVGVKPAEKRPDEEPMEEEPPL
Chain of Cytochrome P450 2D6 (P10635 whole entry): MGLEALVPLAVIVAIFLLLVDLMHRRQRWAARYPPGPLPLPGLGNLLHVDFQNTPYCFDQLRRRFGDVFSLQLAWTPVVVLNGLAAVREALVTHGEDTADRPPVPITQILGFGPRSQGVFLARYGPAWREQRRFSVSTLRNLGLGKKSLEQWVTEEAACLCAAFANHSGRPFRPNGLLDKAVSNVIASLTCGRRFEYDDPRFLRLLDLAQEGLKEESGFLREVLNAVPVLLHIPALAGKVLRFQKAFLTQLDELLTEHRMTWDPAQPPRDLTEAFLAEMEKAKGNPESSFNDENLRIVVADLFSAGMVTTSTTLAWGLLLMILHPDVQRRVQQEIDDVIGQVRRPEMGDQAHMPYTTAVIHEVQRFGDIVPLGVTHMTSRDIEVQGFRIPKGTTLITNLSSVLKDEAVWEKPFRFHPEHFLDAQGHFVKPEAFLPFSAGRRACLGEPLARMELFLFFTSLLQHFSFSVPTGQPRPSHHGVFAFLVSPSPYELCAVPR

On to `NC(=O)c1ccccc1Nc1cccc(OCCc2ccccc2)c1`, for which the IC50 in assay [1] was above 100 µM; in assay [2], above 30 µM; against Histone deacetylase 4, above 30 µM; on Cytochrome P450 2D6, above 10 µM; on Histone deacetylase 11, above 30 µM; at Cytochrome P450 3A4, above 10 µM. Further, in assay [3], the IC50 is 1 µM.
